Assay results published in ChEMBL document CHEMBL4177746, “Discovery of orally efficacious RORγt inverse agonists. Part 2: Design, synthesis, and biological evaluation of novel tetrahydroisoquinoline derivatives” (Bioorg Med Chem, 2018).

Legend:
[1] = (§1) AUC (0 to 8 hrs) in mouse at 1 mg/kg, po administered via cassette dose by LC-MS/MS analysis; assay type: ADME, organism-based; design: time < 8 hr, dose 1 mg/kg, route oral; settings: in vivo
Outline: (§2)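 Cassette oral dosing of mice at 1 mg/kg. Blood was sampled after dosing and centrifuged to give plasma. Plasma was deproteinized with acetonitrile containing internal standard, centrifuged, diluted with LC mobile phase and centrifuged again for analysis. Values are means of three determinations.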

[2] = Oral bioavailability in mouse at 1 mg/kg administered via cassette dose by LC-MS/MS analysis; assay type: ADME, organism-based; settings: in vivo; outline: as §2
Mus musculus [3] = assay: Effect on IFNgamma expression in po dosed Balb/c mouse measured after 24 hrs by qRT-PCR analysis; assay type: ADME, organism-based; settings: in vivo
[4] = Cmax in Balb/c mouse at 3 mg/kg, po; assay type: ADME, organism-based; design: dose 3 mg/kg, route oral; settings: in vivo
Outline: (§3)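 Male Balb/c mice, 7 weeks old, received intradermal ear injection of recombinant mouse IL-23 (500 ng/10 μL PBS) under isoflurane. Compound was suspended in 0.5% methylcellulose and given orally at 3, 10 or 30 mg/kg, 30 min before and 8 h after IL-23. Plasma concentration was measured in parallel with the PD assay, giving Cmax and […].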

[5] = Cmax in Balb/c mouse at 10 mg/kg, po; assay type: ADME, organism-based; design: dose 10 mg/kg, route oral; settings: in vivo; outline: as §3
[6] = Cmax in Balb/c mouse at 30 mg/kg, po; assay type: ADME, organism-based; design: dose 30 mg/kg, route oral; settings: in vivo; outline: as §3
[7] = AUC (0 to 24 hrs) in Balb/c mouse at 3 mg/kg, po; assay type: ADME, organism-based; design: dose 3 mg/kg, time < 24 hr, route oral; settings: in vivo
Outline: (§4)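 Male Balb/c mice, 7 weeks old, received 3, 10 or 30 mg/kg orally as a suspension in 0.5% methylcellulose. Dosing was 30 min before and 8 h after intradermal ear injection of recombinant mouse IL-23 (500 ng in 10 μL PBS). Plasma drug levels were measured alongside this PD study, and AUC was taken over 0–24 h.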

[8] = AUC (0 to 24 hrs) in Balb/c mouse at 10 mg/kg, po; assay type: ADME, organism-based; design: time < 24 hr, dose 10 mg/kg, route oral; settings: in vivo; outline: as §4
[9] = AUC (0 to 24 hrs) in Balb/c mouse at 30 mg/kg, po; assay type: ADME, organism-based; design: time < 24 hr, dose 30 mg/kg, route oral; settings: in vivo; outline: as §4
Mus musculus [10] = assay: Drug uptake in po dosed Balb/c mouse; assay type: ADME, organism-based; settings: in vivo; outline: as §3
Mus musculus [11] = species on record: Mus musculus; assay: animal or person; settings: Balb/c, po
Mus musculus [12] = assay: as §1; assay type: ADME, organism-based; design: time < 8 hr, dose 1 mg/kg, route oral; settings: in vivo, 8 h; outline: as §2

SMILES	AUC(0-t) at 8 h [1]	bioavailability [2]	other results
COc1ccc2c(c1)CCN(C(=O)CC(C)(O)CC(=O)O)[C@H]2C(=O)Nc1cc(F)c([Si](C)(C)C)c(F)c1 (stereo not given in full)	159 ng·h/mL	34%	
COc1ccc2c(c1)CCN(C(=O)c1cc(O)no1)[C@H]2C(=O)Nc1cc(F)c([Si](C)(C)C)c(F)c1	200 ng·h/mL	11%	
COc1ccc([C@H](C(=O)Nc2cc(F)c([Si](C)(C)C)c(F)c2)N(C)C(=O)c2cc(O)no2)cc1		18%	AUC (Mus musculus [12]): 374 ng·h/mL
COc1ccc2c(c1)CCN(C(=O)CCC(=O)O)[C@H]2C(=O)Nc1cc(F)c([Si](C)(C)C)c(F)c1	2500 ng·h/mL	51%	
COc1ccc2c(c1)OCCN(C(=O)c1cc(O)no1)[C@H]2C(=O)Nc1cc(F)c([Si](C)(C)C)c(F)c1	29.5 ng·h/mL	9%	
COc1ccc2c(c1)CCN(C(=O)CC(C)(C)CC(=O)O)[C@H]2C(=O)Nc1cc(F)c([Si](C)(C)C)c(F)c1	2270 ng·h/mL	40%	
COc1ccc2c(c1)CCN(C(=O)CC1SC(=O)NC1=O)[C@H]2C(=O)Nc1cc(F)c([Si](C)(C)C)c(F)c1 (stereo not given in full)	120 ng·h/mL	13%	
COc1ccc([C@H](C(=O)Nc2cc(F)c([Si](C)(C)C)c(F)c2)N(C)C(=O)CCC(=O)O)cc1	162 ng·h/mL	8.5%	

Now from value to compound, other results behind:

AUC(0-t) at 8 h [1]	bioavailability [2]	SMILES	other results
6890 ng·h/mL	94%	COc1ccc2c(c1)CCN(C(=O)CCCC(=O)O)[C@H]2C(=O)Nc1cc(F)c([Si](C)(C)C)c(F)c1	Activity (Mus musculus [3]): Non-Toxic; Cmax [4]: 1630 ng/mL; Cmax [5]: 7720 ng/mL; Cmax [6]: 19000 ng/mL; AUC(0-t) at 24 h [7]: 10700 ng·h/mL; AUC(0-t) at 24 h [8]: 48000 ng·h/mL; AUC(0-t) at 24 h [9]: 159000 ng·h/mL; Drug uptake (Mus musculus [10]): Dose-dependent effect; ED50 (Mus musculus [11]): 2.8 mg/kg
619 ng·h/mL	51%	COc1ccc2c(c1)CCN(C(=O)/C=C/C(=O)O)[C@H]2C(=O)Nc1cc(F)c([Si](C)(C)C)c(F)c1	
1030 ng·h/mL	84%	COc1ccc2c(c1)CCN(C(=O)CCCCC(=O)O)[C@H]2C(=O)Nc1cc(F)c([Si](C)(C)C)c(F)c1	
2500 ng·h/mL	65%	COc1ccc2c(c1)CCN(C(=O)CC(C)CC(=O)O)[C@H]2C(=O)Nc1cc(F)c([Si](C)(C)C)c(F)c1 (stereo not given in full)	
92 ng·h/mL	14%	COc1ccc2c(c1)CCN(C(=O)CCCC(N)=O)[C@H]2C(=O)Nc1cc(F)c([Si](C)(C)C)c(F)c1	
